Measurements taken from ChEMBL document CHEMBL1134785, “Synthesis and biological evaluation of prostaglandin-F alkylphosphinic acid derivatives as bone anabolic agents for the treatment of osteoporosis” (J Med Chem, 2001).

What was measured:
[1] = system: Rattus norvegicus; assay: connectivity density (mm-3) using micro Computed Tomography(CT) after a does of 30 ug/kg in Vertebral Bone; type: functional
Procedure, shortened: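 Rats were ovariectomized at 6 months of age and, after 60 days, dosed subcutaneously once daily for 60 days, with vehicle of acetate-buffered saline, methylcellulose and polysorbate. At necropsy the fifth lumbar vertebra was scanned by micro-CT to obtain cancellous architecture. Groups were 6-8 rats; results were compared to vehicle by ANOVA with least significant difference test.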

[2] = system: Rattus norvegicus; assay: Bone formation rate/bone volume (%/year)bone measured Histomorphometrically after a dose of 10 ug/kg in proximal tibial metaphysis; type: functional; conditions: at 10 µg/kg
[3] = system: Rattus norvegicus; assay: Endosteal mineralizing surface Histomorphometrically after a dose of 1000 ug/kg in tibial diaphysis; type: functional
Procedure, shortened: (§1)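 Six-month-old rats, bilaterally ovariectomized, 6-8 per group, on natural chow. After 60 days they received once-daily subcutaneous dosing for 60 days at 0.01–3.0 mg/kg. Vehicle was acetate-buffered saline with methylcellulose and polyoxyethylenesorbitan monooleate. Labels were xylenol orange 90 mg/kg before treatment and calcein 10 mg/kg 14 and 4 days before sacrifice. Tibial histomorphometry was read under fluorescent light, with ANOVA/LSD versus vehicle.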

[4] = molecular target: T1, Prostaglandin E2 receptor EP1 subtype (Homo sapiens, UniProt P34995); assay: In vitro binding at EP1 human prostaglandin receptor using [3H]PGE-2 as radioligand
T1 sequence (P34995 whole entry): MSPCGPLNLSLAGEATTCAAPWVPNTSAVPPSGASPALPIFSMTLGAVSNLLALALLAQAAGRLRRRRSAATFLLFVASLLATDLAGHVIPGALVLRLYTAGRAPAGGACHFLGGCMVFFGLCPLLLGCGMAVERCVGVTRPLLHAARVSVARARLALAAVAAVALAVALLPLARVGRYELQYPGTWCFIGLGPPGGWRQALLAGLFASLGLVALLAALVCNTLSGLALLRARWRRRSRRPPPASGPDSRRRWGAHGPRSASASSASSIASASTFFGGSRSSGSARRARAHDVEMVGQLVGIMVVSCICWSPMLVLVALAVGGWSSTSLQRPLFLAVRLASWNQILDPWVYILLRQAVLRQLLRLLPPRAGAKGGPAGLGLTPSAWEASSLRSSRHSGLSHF
Procedure, shortened: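 hEP1 transiently expressed in COS-7 cells by the hFP transfection and membrane protocol, with membranes in TME buffer pH 6.0. Competition binding used 5 nM [3H]PGE2, 1 h at 23 °C, filtration and scintillation counting.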

[5] = system: Rattus norvegicus; assay: Mineralizing surface/bone surface(%) measured Histomorphometrically after a dose of 300 ug/kg in proximal tibial metaphysis; type: functional
Procedure, shortened: (§2)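 Ovariectomized six-month-old rats, 6-8 per group, were dosed subcutaneously once daily at 0.01–3.0 mg/kg for 60 days, starting 60 days after surgery. Vehicle was acetate-buffered saline, methylcellulose and polyoxyethylenesorbitan monooleate. Labels were xylenol orange 90 mg/kg pretreatment and calcein 10 mg/kg at 14 and 4 days before necropsy. Histomorphometry covered the proximal tibial metaphysis, 1–4 mm distal to the growth plate–metaphyseal junction. ANOVA/LSD versus vehicle.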

[6] = system: Rattus norvegicus; assay: Mineral apposition rate ([…])bone measured Histomorphometrically after a dose of 100 ug/kg in proximal tibial metaphysis; type: functional; procedure, shortened: as §2
[7] = system: Rattus norvegicus; assay: Periosteal mineral apposition rate ([…]) measured Histomorphometrically after a dose of 100 ug/kg in tibial diaphysis; type: functional; procedure, shortened: as §1
[8] = system: Rattus norvegicus; assay: Derived trabecular no (mm-1)measured using micro Computed Tomography(CT) after a dose of 1000 ug/kg in Vertebral Bone; type: functional, Trabecula
Procedure, shortened: (§3)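 Micro-CT of the fifth lumbar vertebra, measuring cancellous bone volume and architecture. Rats were 6 months old, OVX 60 days before treatment, then dosed daily for 60 days. Test-agent doses were 10–3000 µg/kg, given as a once-daily subcutaneous injection; 6 mg/kg/day was given to the positive-control group. Groups were compared with vehicle by ANOVA plus LSD test.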

[9] = system: Rattus norvegicus; assay: Trabecular no (mm)measured Histomorphometrically after a dose of 3000 ug/kg in proximal tibial metaphysis; type: functional, Trabecula
Procedure, shortened: (§4)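 Six-month-old rats were ovariectomized, and 60 days later daily subcutaneous dosing began for 60 days, with vehicle of acetate-buffered saline, methylcellulose and polysorbate. Xylenol orange (90 mg/kg) labelled bone pre-treatment and calcein (10 mg/kg) 14 and 4 days pre-sacrifice. Histomorphometry covered the proximal tibial metaphysis 1-4 mm distal to the growth plate-metaphyseal junction. Groups were 6-8 rats, compared by ANOVA/LSD vs vehicle.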

[10] = system: Rattus norvegicus; assay: Mineral apposition rate ([…])bone measured Histomorphometrically after a dose of 100 ug/kg in tibial diaphysis; type: functional; procedure, shortened: as §1
[11] = system: Rattus norvegicus; assay: Mineral apposition rate ([…])bone measured Histomorphometrically after a dose of 10 ug/kg in proximal tibial metaphysis; type: functional; procedure, shortened: as §2
[12] = system: Rattus norvegicus; assay: Periosteal mineralizing surface (%) measured Histomorphometrically after a dose of 300 ug/kg in tibial diaphysis; type: functional
Procedure, shortened: (§5)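 Rats on natural chow (1.46% Ca) were bilaterally ovariectomized at 6 months and left untreated for 60 days. They then received once-daily subcutaneous doses for 60 days, with vehicle of acetate-buffered saline, methylcellulose and polysorbate. Xylenol orange (90 mg/kg) was given before treatment and calcein (10 mg/kg) 14 and 4 days before sacrifice. Tibiae were analysed by fluorescent histomorphometry, 6-8 rats/group, ANOVA/LSD vs vehicle.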

[13] = system: Rattus norvegicus; assay: Bone formation rate/bone volume (%/year)bone measured Histomorphometrically after a dose of 30 ug/kg in proximal tibial metaphysis; type: functional; conditions: at 30 µg/kg
[14] = system: Rattus norvegicus; assay: Mineral apposition rate ([…])bone Histomorphometrically after a dose of 30 ug/kg in proximal tibial metaphysis; type: functional; procedure, shortened: as §2
[15] = system: Rattus norvegicus; assay: Mineral apposition rate ([…])bone measured Histomorphometrically after a dose of 1000 ug/kg in proximal tibial metaphysis; type: functional; procedure, shortened: as §2
[16] = system: Rattus norvegicus; assay: Mineralizing surface/bone surface(%) measured Histomorphometrically after a dose of 1000 ug/kg in proximal tibial metaphysis; type: functional; procedure, shortened: as §2
[17] = system: Rattus norvegicus; assay: Periosteal mineralizing surface (%) measured Histomorphometrically after a dose of 30 ug/kg in tibial diaphysis; type: functional; procedure, shortened: as §5
[18] = system: Rattus norvegicus; assay: Bone Volume /Tissue Volume (%)measured using micro Computed Tomography(CT) after a dose of 30 ug/kg in Vertebral Bone; type: functional; conditions: at 30 µg/kg
[19] = system: Rattus norvegicus; assay: Trabecular no (mm)measured Histomorphometrically after a dose of 10 ug/kg in proximal tibial metaphysis; type: functional, Trabecula; procedure, shortened: as §4
[20] = system: Rattus norvegicus; assay: Derived trabecular no […]measured using micro Computed Tomography(CT) after a dose of 100 ug/kg in Vertebral Bone; type: functional, Trabecula; procedure, shortened: as §3
[21] = system: Rattus norvegicus; assay: Bone Volume /Tissue Volume (%)measured Histomorphometrically after a dose of 30 ug/kg in proximal tibial metaphysis; type: functional; conditions: at 30 µg/kg
[22] = system: Rattus norvegicus; assay: Periosteal mineralizing surface (%) measured Histomorphometrically after a dose of 10 ug/kg in tibial diaphysis; type: functional; procedure, shortened: as §5
[23] = system: Rattus norvegicus; assay: Derived trabecular no […]measured using micro Computed Tomography(CT) after a dose of 300 ug/kg in Vertebral Bone; type: functional, Trabecula; procedure, shortened: as §3
[24] = system: Rattus norvegicus; assay: Mineral apposition rate ([…])bone measured Histomorphometrically after a dose of 30 ug/kg in tibial diaphysis; type: functional; procedure, shortened: as §1
[25] = system: Rattus norvegicus; assay: Derived trabecular thickness (um) measured using micro Computed Tomography(CT) after a dose of 300 ug/kg in Vertebral Bone; type: functional, Trabecula; procedure, shortened: as §3
[26] = system: Rattus norvegicus; assay: Marrow area (mm) measured Histomorphometrically after a dose of 30 ug/kg in tibial diaphysis; type: functional; procedure, shortened: as §1
[27] = system: Rattus norvegicus; assay: Bone formation rate/tissue volume (%/year) bone measured histomorphometrically after a dose of 3000 ug/kg in proximal tibial metaphysis; type: functional; conditions: at 3000 µg/kg

CP(=O)(O)CCC/C=C\C[C@@H]1[C@@H](/C=C/[C@@H](O)COc2ccccc2)[C@H](O)C[C@@H]1O
Connectivity density [1]: 59.2 mm**-3 | Activity [2]: 498.01% | Endosteal mineralizing surface [3]: 35.29% | IC50 [4]: > 10 µM | Activity [5]: 23.57% | Mineral apposition rate [6]: 0.87 µm/day | Periosteal mineral apposition rate [7]: 0.38 µm day-1 | Derived trabecular number [8]: 4.59 mm-1 | Trabecular no. [9]: 1.51 1/mm | Mineral apposition rate [10]: 0.42 µm/day | Mineral apposition rate [11]: 0.99 µm/day | Periosteal mineralizing surface [12]: 9.56% | Activity [13]: 495.65% | Mineral apposition rate [14]: 1.09 µm/day | Mineral apposition rate [15]: 1.06 µm/day | Activity [16]: 22.04% | Periosteal mineralizing surface [17]: 26.23% | Activity [18]: 34.58% | Trabecular no. [19]: 0.58 1/mm | Derived trabecular number [20]: 4.83 mm-1 | Activity [21]: 3.63% | Periosteal mineralizing surface [22]: 25.86% | Derived trabecular number [23]: 4.86 mm-1 | Mineral apposition rate [24]: 0.88 µm/day | Derived trabecular thickness [25]: 79.5 µm | Marrow area [26]: 0.87 mm² | Activity [27]: 20.13%
